Screens (PubChem BioAssay)
MrgX1 antagonist = antagonists of human MrgX1 receptor, primary screen, HEK293 cells, Fluo-4 calcium flux; BAM8-22 antagonism; hits give low values; B-score at 10 µM; 1.3% of 310,000 active;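 active means calcium-response B-score plate-corrected more than 3 library SD below zero, starting fluorescence within 5 deviations, no agonist response on first addition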;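 further: peak minus trough fluorescence over baseline after final BAM8-22 challenge near maximal dose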
Target sequence (Q96LB2 whole entry, looked up): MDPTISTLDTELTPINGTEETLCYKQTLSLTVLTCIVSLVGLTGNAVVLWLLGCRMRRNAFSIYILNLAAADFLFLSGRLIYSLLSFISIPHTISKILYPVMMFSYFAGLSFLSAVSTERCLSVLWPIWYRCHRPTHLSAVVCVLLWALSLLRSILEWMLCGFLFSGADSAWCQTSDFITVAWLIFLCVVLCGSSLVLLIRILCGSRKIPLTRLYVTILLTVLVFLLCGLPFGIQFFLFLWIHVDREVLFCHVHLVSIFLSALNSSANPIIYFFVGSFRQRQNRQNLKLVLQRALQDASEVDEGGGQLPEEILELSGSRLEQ
RGS4 act = RGS4 potentiators or activators, primary screen, cell-based, HEK293 M3R inducible RGS4, calcium flux | AID 463111, 2010 | carbachol calcium flux Fluo4; hits give low values | 0.92% of 310,000 active | B-score at 10 µM;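 active means B-score of the integrated calcium signal more than 4 SD below the library mean, with starting fluorescence not abnormally high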;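 further: negative B-score means reduced calcium response which marks RGS4 activation or potentiation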
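Reagent: ECmax carbachol challenge; Test system: M3R-expressing HEK293 line, RGS4 induced by doxycycline; Schedule: overnight RGS4 induction, 30 min dye load 37 °C, 20 min compound RT; Detection: calcium dye Fluo4 fluorescence; Read-out: Agonist-evoked peak-minus-minimum fluorescence over baseline, integrated ratio, B score.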
MrgX1 PAM = positive allosteric modulators of MrgX1, primary screen, HEK293 cells, Fluo-4 calcium flux. FDSS; hits give high values. AID 588675, 2011. B-score at 10 µM. 0.63% of 310,000 active. Mas-related G-protein coupled receptor member X1 (Homo sapiens), Q96LB2;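 active means plate-corrected calcium response at least 3 library SD above typical, normal starting fluorescence, not activating the receptor alone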;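 further: compound read alongside a low EC10 to EC30 dose of BAM8-22 agonist; peak minus trough fluorescence over baseline measured at the second addition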
MrgX1 ag = agonists of human MrgX1 receptor, primary screen, HEK293 cells, Fluo-4 calcium flux | Fluo-4 calcium fluorescence, agonist mode; hits give high values | 0.44% of 310,000 active | Mas-related G-protein coupled receptor member X1 (Homo sapiens), Q96LB2 | B-score at 10 µM;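 active means calcium response B-score plate-corrected fluorescence ratio at least 3 library SD, with starting fluorescence B-score inside 5 SD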
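Material – MrgX1-expressing HEK293 cells · Input – 15,000 cells seeded per well · Dosing – compound as first of three additions · Times – overnight seeding, then 1 h dark dye loading · Measured by – kinetic Fluo-4 NW fluorescence of intracellular calcium · Read-out – B-scored fluorescence response ratio · Benchmarks – positive and negative control wells on each plate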
RGS4 inh = RGS4 inhibitors, primary screen, cell-based, HEK293 M3R inducible RGS4, calcium flux. Regulator of G-protein signaling 4 (Homo sapiens), P49798. Fluo-4 calcium flux; hits give high values; triggered by carbachol at its EC20. B-score at 10 µM. 0.45% of 310,000 active. AID 463165, 2010;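 active means B-score, a plate-corrected calcium signal, over three deviations above library mean, with baseline fluorescence within five deviations of library mean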;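 further: RGS4 expression induced by doxycycline in cells with stable M3 receptor; B-score is computed from the integrated fluorescence ratio over baseline after carbachol; higher B-score means a larger calcium signal and so more RGS4 inhibition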
Target sequence (P49798 whole entry, looked up): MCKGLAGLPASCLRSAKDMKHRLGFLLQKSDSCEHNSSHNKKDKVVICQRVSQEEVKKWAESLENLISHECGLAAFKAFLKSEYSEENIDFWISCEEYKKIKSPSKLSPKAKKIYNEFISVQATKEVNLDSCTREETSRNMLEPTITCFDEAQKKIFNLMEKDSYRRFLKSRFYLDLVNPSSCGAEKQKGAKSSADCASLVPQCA
MrgX1 antag conf = MrgX1 receptor antagonists, duplicate retest, confirmation, HEK293 cells, Fluo-4 calcium flux | shares compounds with MrgX1 antagonist | BAM8-22 calcium flux; hits give low values | remaining BAM8-22 calcium response % of control (hits give low values), % at 10 µM | 19% of 2,300 active | AID 602420, 2012;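 active means remaining agonist calcium response no higher than 100% minus 3 SD of agonist-only control wells, with starting fluorescence near control levels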;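 further: agonist BAM8-22 given at a near maximal EC90 to ECmax level; peak minus minimum fluorescence divided by baseline after agonist addition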
HEK293 Ca flux = nonspecific calcium signal in parental HEK293, confirmation, counter-screen for MrgX1 antagonist project, parental HEK293 cells, Fluo-4 calcium flux; shares compounds with MrgX1 antagonist; Fluo-4 calcium fluorescence, FDSS; 2% of 4,000 active; fluorescence ratio F(max-min)/F0 at 10 µM;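 active means duplicate-averaged calcium fluorescence ratio at least three times the standard deviation of buffer wells, a nonspecific response in parental cells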
HEK293 Ca counter = calcium response in parental HEK293 cells, primary screen, counter-screen for MrgX1 allosteric activator project, cell-based, Fluo-4 calcium flux, duplicate; shares compounds with MrgX1 antagonist; Fluo-4 fluorescence ratio; hits give high values; fluorescence ratio F(max-min)/F0 at 10 µM; 0.4% of 4,000 active;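 active means calcium fluorescence ratio, averaged over duplicates, at least 3 SD of the buffer-well ratio, meaning a nonspecific response in receptor-free cells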;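 further: untransfected parental HEK293 lacking MrgX1 used as counterscreen for MrgX1 allosteric activators; fluorescence change taken during the second addition on a kinetic imager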
HEK293 Ca cntr2 = calcium response in parental HEK293 cells, primary screen, counter-screen for MrgX1 agonist project, cell-based, Fluo-4 calcium flux, duplicate, agonist mode | fluorescence ratio F(max-min)/F0 at 10 µM | AID 624115, 2012 | Fluo-4 calcium fluorescence (FDSS); hits give high values | shares compounds with MrgX1 antagonist | 8.7% of 4,000 active;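 active means calcium fluorescence ratio at least three times the spread of buffer wells, meaning a non-specific response in parental cells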
* = called active by the depositor. Shown are actives, neighbours in structure and some others; about 3.5% of the full set was active somewhere.

CC(=O)c1cccc(NC(=O)CNC(=O)Cc2ccccc2)c1 was read as MrgX1 antagonist inactive, RGS4 act inactive, MrgX1 PAM inactive, MrgX1 ag inactive and RGS4 inh inactive.
Screening CCC(=O)Nc1nnc(S(=O)(=O)N2c3ccccc3CC2C)s1 (stereo unspecified) returned MrgX1 antagonist inactive, RGS4 act inactive, MrgX1 PAM inactive, MrgX1 ag inactive and RGS4 inh inactive.
For COc1ccc(C(C)NC(=S)NCc2ccc(F)cc2)cc1 (stereo unspecified) the results were MrgX1 antagonist inactive, RGS4 act inactive, MrgX1 PAM inactive, MrgX1 ag inactive and RGS4 inh inactive.
For CCN(CC(=O)NC(C)C)C(=O)C(CCSC)NC(=O)c1ccccc1OC (stereo unspecified) the results were MrgX1 antagonist inactive, RGS4 act inactive, MrgX1 PAM inactive, MrgX1 ag inactive and RGS4 inh inactive.
`CCOC(=O)N1CCN(C(=O)CCN2C(=O)COc3ccc(C)cc32)CC1` gave MrgX1 antagonist -6*, RGS4 act inactive, MrgX1 PAM inactive, MrgX1 ag inactive, RGS4 inh inactive, MrgX1 antag conf inactive, HEK293 Ca flux inactive, HEK293 Ca counter inactive and HEK293 Ca cntr2 inactive.
`COc1cc2cc3c(N)c(C(=O)Nc4sc(C)c(C)c4C#N)sc3nc2cc1OC` gave MrgX1 antagonist -6.2*, RGS4 act inactive, MrgX1 PAM inactive, MrgX1 ag inactive, RGS4 inh inactive, MrgX1 antag conf 74%*, HEK293 Ca flux inactive, HEK293 Ca counter inactive and HEK293 Ca cntr2 inactive.
`COC(=O)CC(c1ccc(C(C)C)cc1)n1cccc1` (stereo unspecified) gave MrgX1 antagonist inactive, RGS4 act inactive, MrgX1 PAM inactive, MrgX1 ag inactive and RGS4 inh inactive.
Screening O=C(CNC(=O)c1ccc(Cl)c([N+](=O)[O-])c1)NCC1CCCO1 (stereo unspecified) returned MrgX1 antagonist inactive, RGS4 act inactive, MrgX1 PAM inactive, MrgX1 ag inactive and RGS4 inh inactive.
`Cc1cc2c(C)nc3ccccc3c2o1` gave MrgX1 antagonist -4.7*, RGS4 act inactive, MrgX1 PAM inactive, MrgX1 ag inactive, RGS4 inh inactive, MrgX1 antag conf inactive, HEK293 Ca flux inactive, HEK293 Ca counter inactive and HEK293 Ca cntr2 inactive.
`CSc1ncccc1C(=O)OCC(=O)NCc1ccc2c(c1)OCO2` gave MrgX1 antagonist inactive, RGS4 act inactive, MrgX1 PAM inactive, MrgX1 ag inactive and RGS4 inh inactive.
`O=C(O)CCc1ccc(-c2cccs2)n1-c1ccc(C(=O)O)cc1` gave MrgX1 antagonist -4.7*, RGS4 act inactive, MrgX1 PAM inactive, MrgX1 ag inactive, RGS4 inh inactive, MrgX1 antag conf inactive, HEK293 Ca flux inactive, HEK293 Ca counter inactive and HEK293 Ca cntr2 inactive.
